Measurements reported in the array DNA melting data of Ke et al. (doi:10.1101/2024.01.08.574731).

Assays:
[1] = folding enthalpy; higher = less favourable; fluorescence melt of hairpins on a sequencing array, two-state fit; conditions: sodium 0.088 M
Method in brief: (§1)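 Two-state fits, bootstrapped, provided melting temperature and folding enthalpy from Cy3 fluorescence normalised to pre-quench Cy3 and to control constructs. Library hairpins with annealed Cy3 and quencher oligos were imaged on a sequenced MiSeq flow cell in 50 mM Na-HEPES pH 8.0, 25 mM NaCl, at 2.5 °C intervals up to 60 °C. Four replicates were combined with inverse-variance weighting. A 9.35 °C upward shift was applied to fitted temperatures to match UV melts.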

[2] = melting temperature; fluorescence melt of hairpins on a sequencing array, two-state fit, raised by 9.35 °C to match UV melts; conditions: sodium 0.088 M
Method in brief: as §1

| Sequence | folding enthalpy [1] [kcal/mol] | Tm [2] [°C] |
| --- | --- | --- |
| GAGTTTGGAAACGAATTC ((.((.(....).)).)) | -18.4 | 33.5 |
| GATTTCCGAAAGGAGATC (((.(((....))).))) | -34.3 | 46.8 |
| GGACCCGAAAGGGTTTCC ((((((....)))..))) | -8.05 | 37.1 |
| GGTACCGAAAGGTCAACC ((((((....)))..))) | -15.3 | 34.5 |
| GTCCATGAAAATGGAC ((((((....)))))) | -31.7 | 62.4 |
| GTACAAGCGAAAGCTTAC (((..(((....)))))) | -11.2 | 28.4 |
| GAGGTGCGAAAGCACTC (((.(((....)))))) | -10 | 48.3 |
| GCCGCAGGAAACTACGGC ((((.((....)).)))) | -32.5 | 50.8 |
| GATCTCCCATGAGATC ((((((....)))))) | -34.4 | 51.6 |
| GATCCCACTCGGGATC ((((((....)))))) | -38.1 | 61.8 |
| GTTTGAACGAAAGTTAAC (((..(((....)))))) | -12.3 | 24.4 |
| GGTTACACGAAAGTGACC (((..(((....)))))) | -16.6 | 35.5 |
| GGTCTCTCGAAAGAGACC (((..(((....)))))) | -35.3 | 60.5 |
| GGAGTACGAAAGTAATCC (((.(((....))).))) | -31 | 51.4 |
| GATTCCGGAAACAGAATC (((((.(....).))))) | -23.4 | 32.1 |
| CACTTGAAAAAGTG (((((....))))) | -21.2 | 43.6 |
| GTCACTGCGAAAGCAGAC (((..(((....)))))) | -7.51 | 28.5 |
| ATCATGAAAATGAT (((((....))))) | -13.8 | 38.5 |
| GACCAGGAAACTGGTC ((((((....)))))) | -39 | 63.4 |
| GCACGTCGAAAGACTTGC (((.(((....))).))) | -40.6 | 51.1 |
| GATCCTATTGAGGATC ((((((....)))))) | -40.9 | 51.4 |
| GACCAAGGAAACTTGGTC (((((((....))))))) | -35.8 | 60.5 |
| GGACCAGGAAACCAGTCC ((((..(....)..)))) | -20.3 | 33.9 |
| GAACGCACGAAAGTGTTC (((..(((....)))))) | -12.8 | 34.1 |

| Sequence | folding enthalpy [1] [kcal/mol] | Tm [2] [°C] |
| --- | --- | --- |
| GCTTGCGGAAACGTAAGC ((((.((....)).)))) | -35.1 | 52.5 |
| GACTTCGGAAACGAGGTC (((.(((....))).))) | -35.9 | 49.9 |
| GATCTATCGTAGATC ((((((...)))))) | -12.9 | 38.4 |
| GATCTGTGCGCAGATC ((((((....)))))) | -47.1 | 57 |
| ATGTGGAAACACAT (((((....))))) | -20.3 | 46.1 |
| GTTGTCGGAAACGATAAC (((.(((....))).))) | -34.6 | 47.8 |
| GCGTCAACGAAAGTTCGC (((..(((....)))))) | -27.6 | 45 |
| GATCCGCATGCGGATC ((((((....)))))) | -30.3 | 69 |
| GCCCGGCGAAAGCGGAGC ((.(.((....)).).)) | -14.8 | 54.8 |
| GCGTAGAACGC ((((...)))) | -23.7 | 54.6 |
| GTAGCTGGAAACAGCTGC (.(((((....))))).) | -26.3 | 55.2 |
| GGCCGCGAAAGCGCTGCC ((((((....)))..))) | -18.6 | 56.5 |
| GACGTACGAAAGTAAGTC (((.(((....))).))) | -29.2 | 50.6 |
| GATCCTGTTAGGATC ((((((...)))))) | -38.1 | 55.4 |
| GGAAGTGGAAACACTTCC (((((((....))))))) | -54 | 61 |
| GGATGAGGAAACTCGTCC (((.(((....))).))) | -38.4 | 50.8 |
| GCTTGTGGAAACACGAGC (((.(((....))).))) | -37.8 | 54.5 |
| GGGCCCCGAAAGGGACCC (((.(((....))).))) | -26 | 69 |
| GCGGGTTCCCGC ((((....)))) | -23.3 | 67.3 |
| CGCCCCCGGAAACGGGCG (((..(((....)))))) | -13.8 | 54.3 |
| GGTTAGGGAAACCCAACC ((((.((....)).)))) | -28.6 | 41 |
| GATCCGTCTCGGATC ((((((...)))))) | -42.8 | 59.7 |
| GCTTCTGGAAACAGAGGC ((.((((....)))).)) | -33 | 48.3 |
| GGCACCGAAAGGTTTGCC ((((((....)))..))) | -22.6 | 50.6 |

| Sequence | folding enthalpy [1] [kcal/mol] | Tm [2] [°C] |
| --- | --- | --- |
| GCCTTAGAAATAAGGC ((((((....)))))) | -30.2 | 52.9 |
| GGAATCGAAAGATGTTCC ((((((....)))..))) | -8.43 | 22.8 |
| GAGAGACGAAAGTCCCTC (((.(((....))).))) | -25.8 | 44.9 |
| GATCTACGCCTAGATC ((((((....)))))) | -33.8 | 42.6 |
| GATGGGGGAAACCTCGTC ((.(.((....)).).)) | -20 | 33.2 |
| GTTGACGAAAGTCGGAAC ((((((....)))..))) | -8.87 | 32.7 |
| GATCCCAGCAGGGATC ((((((....)))))) | -34.6 | 66.3 |
| GTCGACACGAAAGTGGAC (((..(((....)))))) | -13.9 | 41.2 |
| GCAATCGAAAGATAATGC ((((((....)))..))) | -16.3 | 27.8 |
| GTGTTCGAAAGAATGCAC ((((((....)))..))) | -19.1 | 33.5 |
| GATTGAGGAAACTTGATC (((..((....))..))) | -7.66 | 22.4 |
| GGTTGAGCGAAAGCTACC (((..(((....)))))) | -13.1 | 42.4 |
| GGCCTGCGAAAGCAAGCC (((.(((....))).))) | -30.1 | 58.5 |
| GCGTTCTCACGC ((((....)))) | -25.9 | 50.6 |
| GATCCAGACTGGATC ((((((...)))))) | -36.9 | 52 |
| GTGAACGAAAGTTCCCAC ((((((....)))..))) | -10.9 | 29.7 |
| GGTCTCGAAAGAGGTACC ((((((....)))..))) | -19.9 | 35 |
| GCGCTAGGAAACTAGCAC (.(((((....))))).) | -15.4 | 44 |
| GCCCCAGCGAAAGCTGGC (((..(((....)))))) | -5.59 | 37.9 |
| GTGTAACCGAAAGGTCAC (((..(((....)))))) | -22.6 | 43.6 |
| GATCTGGAGCCAGATC ((((((....)))))) | -37.6 | 49.5 |
| TAGAGGAAACTCTA (((((....))))) | -8.94 | 32.1 |
| GTGGAACGAAAGTTACAC (((.(((....))).))) | -40.4 | 57 |
| GACACGACGAAAGTCGTC (((..(((....)))))) | -6.1 | 34.4 |

| Sequence | folding enthalpy [1] [kcal/mol] | Tm [2] [°C] |
| --- | --- | --- |
| GTGGCGGGAAACTGCCAC (((((.(....).))))) | -54.1 | 60.7 |
| GTCCATGGAAACGTGGAC (((((.(....).))))) | -48.1 | 52.9 |
| GCTGGAGGAAACTCCGGC ((.((((....)))).)) | -40.4 | 57.1 |
| GGTATCGAAAGATGCACC ((((((....)))..))) | -16.1 | 33.9 |
| GATATAGAAATATATC ((((((....)))))) | -15 | 31.8 |
| GAGATGCGAAAGCACCTC (((.(((....))).))) | -23.9 | 49 |
| GGAGGTGCGAAAGCATCC (((..(((....)))))) | -11.6 | 39.3 |
| GATCAAGAGCTTGATC ((((((....)))))) | -38.2 | 42.2 |
| GGTCACGAAAGTGTGACC ((((((....)))..))) | -33.8 | 56.3 |
| GCGAATGGTCGC ((((....)))) | -10.4 | 47.8 |
| GATAGAGGAAACTCTGTC ((.((((....)))).)) | -32.1 | 38 |
| GATCGAGAGCTCGATC ((((((....)))))) | -36.5 | 51.8 |
| GATCACGTACGTGATC ((((((....)))))) | -47.7 | 64 |
| GGGGTGCCGAAAGGCCCC (((..(((....)))))) | -14.6 | 65 |
| GGATGGGGAAACTCATCC (((((.(....).))))) | -41 | 49.2 |
| GATCTTGGGAAGATC ((((((...)))))) | -22.8 | 39.7 |
| GATCGAGATGTCGATC ((((((....)))))) | -37 | 52.5 |
| GATCCGCGGCGGATC ((((((...)))))) | -50.8 | 57.7 |
| GCTGTTGCGAAAGCAAGC (((..(((....)))))) | -12.6 | 47.3 |
| GATCCTGTGAAGGATC ((((((....)))))) | -35.4 | 58.4 |
| GTGCGAGGAAACTCACAC (((.(((....))).))) | -34.2 | 45.8 |
